Experimental data: ChEMBL document CHEMBL4118104, “Design, Synthesis, and Evaluation of Orally Bioavailable Quinoline-Indole Derivatives as Innovative Multitarget-Directed Ligands: Promotion of Cell Proliferation in the Adult Murine Hippocampus for the Treatment of Alzheimer's Disease” (J Med Chem, 2018)

What was measured:
[1] = tested on: Mus musculus; experiment: Toxicity in double APP/PS1 transgenic Alzheimer's disease mouse model assessed as carcinogenicity in heart at 30 mg/kg/day, po for 80 days; format: organism-based; settings: in vivo, 1920 h
In short: (§1)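 APP/PS1 double-transgenic mice, six months old, dosed by intragastric infusion at 30 mg/kg/day in 0.5% CMC-Na for 80 consecutive days (n = 10). Vehicle mice and wild-type C57BL/6 mice received blank 0.5% CMC-Na. Body weight tracked daily; diarrhoea, emesis-like behaviour and mortality monitored. At sacrifice, brain, subcutaneous layer, stomach, intestines, heart, lung, liver, spleen, kidneys and other organs examined for expansion or carcinogenicity.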

[2] = Metabolic stability in Sprague-Dawley rat liver microsomes assessed as metabolic rate constant at 100 uM up to 180 mins by HPLC-UV analysis; settings: 3 h
[3] = tested on: Mus musculus; experiment: Toxicity in C57BL/6 mouse assessed as macroscopic abnormalities of kidney at 677 to 2000 mg/kg, ig after 14 consecutive days; format: organism-based; settings: in vivo, po
[4] = tested on: Mus musculus; experiment: Toxicity in C57BL/6 mouse assessed as histological abnormalities of lung at 2000 mg/kg, ig after 14 consecutive days by hematoxylin/eosin dye-based microscopic analysis; format: organism-based; settings: in vivo, po, 336 h
In short: (§2)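 Adult C57BL/6 mice, 12 weeks old, single intragastric doses of 0, 677, 1333 or 2000 mg/kg (n = 6 per dose, 3 male/3 female); behaviour and mortality observed over 14 days; liver, heart, lung and brain examined by HE staining at 2000 mg/kg.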

[5] = tested on: Mus musculus; experiment: Cognition enhancement activity in double APP/PS1 transgenic Alzheimer's disease mouse model assessed as swimming path length in effective region at 30 mg/kg/day, po for 80 days by Morris water maze test (reference value: 44.2 +/- 4.9 cm); format: functional
In short: (§3)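 APP/PS1 mice, six months old, gavaged 30 mg/kg/day in 0.5% CMC-Na for 80 days. Probe trial was a single 90 s free swim with the platform absent; effective region is twice the platform diameter. n = 10, mean ± SD, two-way ANOVA.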

[6] = tested on: Mus musculus; experiment: Toxicity in C57BL/6 mouse assessed as histological abnormalities of heart at 2000 mg/kg, ig after 14 consecutive days by hematoxylin/eosin dye-based microscopic analysis; format: organism-based; settings: in vivo, po; in short: as §2
[7] = tested on: Mus musculus; experiment: Toxicity in double APP/PS1 transgenic Alzheimer's disease mouse model assessed as carcinogenicity in intestine at 30 mg/kg/day, po for 80 days; format: organism-based; settings: in vivo, 1920 h; in short: as §1
[8] = tested on: Mus musculus; experiment: Induction of cell proliferation in C57BL/6 mouse hippocampal neurons in CA2 region assessed as BrdU-incorporation at 30 mg/kg, po administered via gavage for 7 days by immunohistochemical analysis (reference value: 2.4%); format: functional
In short: (§4)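 C57BL/6 mice, 12 weeks old, n = 6, individually housed beforehand without wheels. Compound gavaged 30 mg/kg/day for 7 days with daily IP BrdU 50 mg/kg; BrdU+ cells counted by immunohistochemistry per hippocampal volume; two-way ANOVA.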

[9] = tested on: Mus musculus; experiment: Induction of cell proliferation in C57BL/6 mouse hippocampal neurons in CA3 region assessed as BrdU-incorporation at 30 mg/kg, po administered via gavage for 7 days by immunohistochemical analysis (reference value: 1.5%); format: functional; in short: as §4
[10] = tested on: Mus musculus; experiment: Toxicity in C57BL/6 mouse assessed as macroscopic abnormalities of spleen at 677 to 2000 mg/kg, ig after 14 consecutive days; format: organism-based; settings: in vivo, po
[11] = tested on: Mus musculus; experiment: Antialzheimer activity in double APP/PS1 transgenic Alzheimer's disease mouse model assessed as reduction in amyloid beta burden at 30 mg/kg/day, po for 80 days by immunochemical staining-based analysis relative to control; format: functional; parameters: scale not given: the % may be the effect or the level left
In short: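 APP/PS1 mice gavaged 30 mg/kg/day for 80 days (n = 10). Coronal sections immunostained with mOC64 anti-Aβ antibody; plaque burden is the percent area of a half coronal hemisphere.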

[12] = tested on: Mus musculus; experiment: Toxicity in C57BL/6 mouse assessed as histological abnormalities of liver at 2000 mg/kg, ig after 14 consecutive days by hematoxylin/eosin dye-based microscopic analysis; format: organism-based; settings: in vivo, po, 336 h; in short: as §2
[13] = Half life in Sprague-Dawley rat liver microsomes at 100 uM up to 180 mins by HPLC-UV analysis; settings: liver microsomes
[14] = tested on: Mus musculus; experiment: Cognition enhancement activity in double APP/PS1 transgenic Alzheimer's disease mouse model assessed as swimming path length in virtual platform at 30 mg/kg/day, po for 80 days by Morris water maze test (reference value: 9.1 +/- 2.8 cm); format: functional; in short: as §3
[15] = tested on: Mus musculus; experiment: Toxicity in double APP/PS1 transgenic Alzheimer's disease mouse model assessed as carcinogenicity in spleen at 30 mg/kg/day, po for 80 days; format: organism-based; settings: in vivo, 1920 h; in short: as §1
[16] = tested on: Mus musculus; experiment: Toxicity in double APP/PS1 transgenic Alzheimer's disease mouse model assessed as emesis-like behavior at 30 mg/kg/day, po for 80 days; format: organism-based; settings: in vivo, 1920 h; in short: as §1
[17] = tested on: Mus musculus; experiment: Toxicity in C57BL/6 mouse assessed as histological abnormalities of brain at 2000 mg/kg, ig after 14 consecutive days by hematoxylin/eosin dye-based microscopic analysis; format: organism-based; settings: in vivo, po, 336 h; in short: as §2
[18] = tested on: Mus musculus; experiment: Cognition enhancement activity in double APP/PS1 transgenic Alzheimer's disease mouse model assessed as time spent in virtual platform at 30 mg/kg/day, po for 80 days by Morris water maze test (reference value: 1.9 +/- 0.2 sec); format: functional; in short: as §3
[19] = tested on: Mus musculus; experiment: Induction of cell proliferation in C57BL/6 mouse hippocampal neurons in CA3 region assessed as BrdU-incorporation at 0.5 uL/hr, icv for 7 days by immunohistochemical analysis (reference value: 1.4%); format: functional
[20] = tested on: Mus musculus; experiment: Toxicity in C57BL/6 mouse assessed as effect on water intake at 677 to 2000 mg/kg, ig measured continuously during first 4 hrs, intermittently for following 24 hrs and occasionally thereafter for 14 consecutive days; format: organism-based; settings: in vivo, po
[21] = tested on: Mus musculus; experiment: Toxicity in double APP/PS1 transgenic Alzheimer's disease mouse model assessed as carcinogenicity in stomach at 30 mg/kg/day, po for 80 days; format: organism-based; settings: in vivo, 1920 h; in short: as §1
[22] = tested on: Mus musculus; experiment: Toxicity in C57BL/6 mouse assessed as macroscopic abnormalities of lung at 677 to 2000 mg/kg, ig after 14 consecutive days; format: organism-based; settings: in vivo, po, 336 h
[23] = tested on: Mus musculus; experiment: Toxicity in C57BL/6 mouse assessed as effect on body weight at 677 to 2000 mg/kg, ig measured continuously during first 4 hrs, intermittently for following 24 hrs and occasionally thereafter for 14 consecutive days; format: organism-based; settings: in vivo, po
[24] = tested on: Mus musculus; experiment: Toxicity in double APP/PS1 transgenic Alzheimer's disease mouse model assessed as brain expansion at 30 mg/kg/day, po for 80 days; format: organism-based; settings: in vivo, 1920 h; in short: as §1
[25] = tested on: Mus musculus; experiment: Cognition enhancement activity in double APP/PS1 transgenic Alzheimer's disease mouse model assessed as swimming path length in correct quadrant at 30 mg/kg/day, po for 80 days by Morris water maze test (reference value: 295.3 +/- 46.9 cm); format: functional; in short: as §3
[26] = tested on: Mus musculus; experiment: Toxicity in C57BL/6 mouse assessed as macroscopic abnormalities of liver at 677 to 2000 mg/kg, ig after 14 consecutive days; format: organism-based; settings: in vivo, po
[27] = tested on: Mus musculus; experiment: Toxicity in double APP/PS1 transgenic Alzheimer's disease mouse model assessed as swimming speed at 30 mg/kg/day, po for 80 days by Morris water maze test (reference value: 17.8 +/- 2.5 cm/sec); format: organism-based; settings: in vivo, 1920 h

Structure (SMILES) | Activity [1] | K [2] [min⁻¹] | Activity [3] | Activity [4] | Activity [5] [cm] | Activity [6] | Activity [7] | Activity [8] [%] | Activity [9] [%] | Activity [10] | Activity [11] | Activity [12] | half-life at 3 h, 100 µM [13] [h] | Activity [14] [cm] | Activity [15] | Activity [16] | Activity [17] | Time [18] [s] | Activity [19] [%] | Activity [20] | also measured
Cl.Oc1c(Cl)cc(Cl)c2ccc(-c3cc4cc5c(cc4[nH]3)OCO5)nc12 | Non-Toxic | 0.00178 | Non-Toxic | Non-Toxic | 65.5 | Non-Toxic | Non-Toxic | 16.3 | 17.1 | Non-Toxic | 26% | Non-Toxic | 6.49 | 15 | Non-Toxic | Non-Toxic | Non-Toxic | 2.6 | 37.6 | Non-Toxic | Activity [21]: Non-Toxic; Activity [22]: Non-Toxic; Activity [23]: Non-Toxic; Activity [24]: Non-Toxic; Activity [25]: 473.5 cm; Activity [26]: Non-Toxic; Activity [27]: 19 cm/s
Cl.Oc1ccc2[nH]c(-c3ccc4c(Cl)cc(Cl)c(O)c4n3)cc2c1 | Non-Toxic | 0.00593 | Non-Toxic | Non-Toxic | 71.3 | Non-Toxic | Non-Toxic | 24.3 | 23.9 | Non-Toxic | <=54% | Non-Toxic | 1.95 | 22.1 | Non-Toxic | Non-Toxic | Non-Toxic | 3.2 | 36.5 | Non-Toxic | Activity [21]: Non-Toxic; Activity [22]: Non-Toxic; Activity [23]: Non-Toxic; Activity [24]: Non-Toxic; Activity [25]: 533.3 cm; Activity [26]: Non-Toxic; Activity [27]: 18.9 cm/s
